High-throughput results: PubChem BioAssay, Broad Institute
Rows were chosen to be rich in hits. Some 1.5% of all compounds tested hit in one or more screens of this group.
Statin myotox sup: suppressors of simvastatin-induced myotoxicity in C2C12 myotubes; ATP luminescence, 48 h; scaled: DMSO 0, geranylgeraniol control 100; rescue of ATP level, % at 7.49 µM; actives 0.78% (n = 330,000);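 active means mean ATP rescue above about 67%, or every replicate alone reaching that limit, limit read from the data, passing the limit was not always enough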;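 further: myotubes were challenged with 10 µM simvastatin during compound exposure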
Cneo AK release: causes C. neoformans cell lysis; adenylate kinase release luminescence, 4 h; normalised: neutral wells 0, clomiphene wells 100; lysis activity, % at 15 µM; actives 0.2% (n = 360,000);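 active means mean lysis activity across replicates of at least 80%, whatever share of replicates individually reach that level; inactive means mean lysis activity below 80%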
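Material – log-phase Cryptococcus neoformans yeast cells · Input – 5 × 10^6 yeast cells/mL · Medium – fresh YPD growth medium · Doses – single compound concentration per well · Timing – static 4 h at 37 °C with compound, 1 h detection · Detection – adenylate kinase release luminescence · Read-out – signal increase indicating cell lysis · Control set – Clomiphene as positive lysis control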
Mot1-301 SUMO: blocks SUMOylation pathway, rescuing yeast Mot1-301 growth. growth rescue, % at 18.8 µM. S. cerevisiae Mot1-301 growth rescue, ATP luminescence, 38.5C; percent above DMSO median, 100 means doubled. AID 2716. actives 1% (n = 320,000);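 active means every valid replicate shows activation above 250% relative to neutral control wells; inactive means the rest, any valid replicate at or below 250%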;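 further: OY570 slx delta 5 strain wells were the positive control but not used for scaling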
Yeast Mot1 SUMO: yeast SUMO pathway inhibition in dose response; shares compounds with Mot1-301 SUMO; S. cerevisiae Mot1-301 galactose growth, ATP luminescence, 24 h; -100 = growth of slx-deleted rescue strain; growth activity, percent, % at 42 µM; 2,300 tested, under 10 active;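 active means Signal drops as the depositor expects, and the fitted half-maximal dose is no more than ten times the top valid tested dose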;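 further: more negative values mean stronger growth rescue toward the control strain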
Starred values were filed as active, the others as inactive; x = no result shown; + = active, no number.

SMILES	Statin myotox sup	Cneo AK release	Mot1-301 SUMO	Yeast Mot1 SUMO
C[C@@H]1CN([C@H](C)CO)C(=O)c2cc(NS(=O)(=O)c3ccc(F)cc3)ccc2O[C@@H](C)CCCCO[C@@H]1CN(C)Cc1ccncc1	x	0	x	x
Cc1cccc(C(=O)NNC(=O)c2cc3cc4ccccc4nc3s2)c1	-14	-1	-2	x
COc1cccc(-c2cnc3c(c2)C(=O)N([C@@H](C)CO)C[C@H](C)[C@@H](CN(C)C(=O)CN(C)C)O3)c1	22	-3	x	x
COc1ccccc1N1CCN(CC(O)COc2c(OC)cccc2OC)CC1 (configuration not stated)	5	0	17	x
O=C(CSc1nnc(NC(=O)CN2CCOCC2)s1)Nc1ccccc1	-2	-7	+	0
O=C(COC(=O)c1ccc(Br)cc1)NCc1ccccc1	x	x	7	x
Cn1c(SCC(=O)Nc2nnc(-c3ccccc3)o2)nnc1C1CC1	6	-3	545*	0
CCOC(=O)c1c(N)sc(C(=O)N2CCCC(C(N)=O)C2)c1C (configuration not stated)	-20	3	933*	1
C[C@@H](NC(=O)[C@@H]1[C@@H](CO)[C@@H]2Cn3c(cccc3=O)[C@H]1N2Cc1cccnc1)c1ccccc1	0	1	x	x
C=CCN1c2ccccc2[C@]23C[C@@H](C(=O)OC)N(C(C)=O)C2=NC(C(=O)OC)=C(C(=O)OC)[C@H]13	21	-1	-1	x
C/C=C/c1ccc2c(c1)O[C@H](CN(C)C(=O)c1cnccn1)[C@H](C)CN([C@@H](C)CO)S2(=O)=O	-8	3	x	x
O=c1c2c3c(sc2nc2n1CCC2)CCCC3	27	-11	-17	x
COc1ccc(OC(=O)c2ccc(Cl)cc2)c(C(C)=O)c1	x	x	408*	0
N/C(=N\NC(=O)c1sccc1OCc1ccc(Cl)cc1Cl)c1ccccn1	x	x	529*	0
NC(=O)C1CCN(C2CC(=O)N(c3ccc(F)c(Cl)c3)C2=O)CC1 (configuration not stated)	-5	0	649*	-1
C[C@@H]1CCCCO[C@@H](CN(C)Cc2ccncc2)[C@H](C)CN([C@@H](C)CO)C(=O)c2cc(NC(=O)Nc3ccc4c(c3)OCO4)ccc2O1	x	-1	x	x
Cc1ccc(-c2nc3ncccc3o2)cc1N	7	-2	-5	x
O=C(Nc1ccccc1)N1CCCCN2[C@H](CO)[C@H](c3ccc(C#CC4CC4)cc3)[C@H]2C1	x	1	x	x
O=C(N[C@H]1CC[C@H](CCn2cc(-c3ccccc3)nn2)O[C@H]1CO)c1ccccc1F	15	-4	x	x
COc1ccc(N/C=C(\C#N)S(=O)(=O)c2ccc(OC)cc2)cc1	4	-1	26	x
CCn1cc(C(=O)NCc2ccccn2)c(=O)c2cc(F)c(N3CCN(C)CC3)cc21	x	-2	388*	0
CO[C@@H]1CN(C)C(=O)c2ccc(NC(C)=O)cc2OC[C@@H](C)N(C(=O)CN2CCOCC2)C[C@H]1C	-7	-4	x	x
C[C@@H]1CN([C@H](C)CO)S(=O)(=O)c2ccc(C#Cc3ccccn3)cc2O[C@@H]1CN(C)C(=O)C1CC1	15	1	x	x
O=C(CSc1nc2ccccc2s1)Nc1ncccn1	x	2	0	x
COc1ccc(NC(=O)N(C)C[C@H]2OCCCC[C@H](C)Oc3ccc(NC(=O)Nc4cccc5ccccc45)cc3C(=O)N([C@H](C)CO)C[C@H]2C)cc1	x	2	x	x
SMILES	Statin myotox sup	Cneo AK release	Mot1-301 SUMO	Yeast Mot1 SUMO
O=C(COC(=O)CCc1c[nH]c2ccccc12)NCc1ccccc1	x	x	0	x
N=c1sccn1CC(=O)Nc1cccc(S(N)(=O)=O)c1	0	-5	489*	1
O=C(Nc1ccc2oc(-c3ccccc3F)nc2c1)c1ncn[nH]1	8	-4	+	1
C[C@@H]1CN([C@@H](C)CO)C(=O)Cc2cc(NC(=O)Nc3cccc4ccccc34)ccc2O[C@@H]1CN(C)Cc1ccccc1	0	2	x	x
Cn1c(-c2ccc(F)cc2)cnc1NCc1ccc(C#N)cc1	1	0	-4	x
C=CCN1c2ccccc2[C@]23C[C@@H](C(=O)OC)N=C2NC(C(=O)OC)=C(C(=O)OC)[C@H]13	9	-1	834*	-1
C[C@@H]1CCCCO[C@@H](CN(C)Cc2ccc3c(c2)OCO3)[C@H](C)CN([C@@H](C)CO)C(=O)c2cc(NC(=O)NC3CCCCC3)ccc2O1	x	1	x	x
Cc1cc(NC(=O)CSc2ncn(-c3ccccc3)n2)no1	-2	-1	925*	0
C[C@@H]1CN([C@H](C)CO)C(=O)c2cc(-c3ccc(C(=O)N(C)C)cc3)cnc2O[C@H]1CN(C)C	1	4	x	x
Cc1cc(NC(=O)c2ccc(F)cc2F)n(-c2nc3ccccc3[nH]2)n1	-20	-8	-15	x
COc1ccc(CCC(=O)Nc2ccc3c(c2)OCO3)cc1	13	-2	563*	-1
C[C@@H]1CN([C@H](C)CO)S(=O)(=O)c2ccc(C#CC3CC3)cc2O[C@H]1CN(C)C(=O)C1CCC1	-3	0	x	x
C[C@@H]1CN([C@@H](C)CO)C(=O)c2cc(-c3cccc(C#N)c3)cnc2O[C@@H]1CN(C)C(=O)C1CCC1	-7	-3	x	x
O=C(NCCc1ccccc1)[C@H]1[C@H](CO)[C@H]2Cn3c(cccc3=O)[C@@H]1N2C(=O)C1CCCC1	11	-4	x	x
CCOc1ccc(CCNC(=O)COC(=O)c2cccc(OC)c2O)cc1OCC	x	x	541*	0
O=C(C[C@H]1CC[C@H]2[C@@H](COC[C@@H](O)CN2S(=O)(=O)c2ccccc2)O1)N[C@H]1CCN(Cc2ccccc2)C1	1	-1	x	x
COc1ccc(C2CC(c3ccccc3)=NN2C(=S)Nc2ccccc2)cc1 (configuration not stated)	0	-5	x	x
Cc1nc(-c2ccccc2)sc1C1(C)CC(c2c(Cl)cccc2Cl)=NO1 (configuration not stated)	-3	-2	-8	x
O=C(NCC[C@@H]1CC[C@@H](NS(=O)(=O)c2ccccc2)[C@@H](CO)O1)c1ccc2c(c1)OCO2	4	-4	x	x
Cc1ccc(S(=O)(=O)CC(=O)N2CCN(c3ccc(F)cc3)CC2)cc1	6	-1	-16	x
Cc1cc(C)c(C)c(S(=O)(=O)N2CCN(c3ccccn3)CC2)c1C	3	-5	0	x
CO[C@@H]1CN(C)C(=O)c2ccc(NC(=O)c3cccc(F)c3)cc2OC[C@@H](C)N(C)C[C@H]1C	10	-4	x	x
C=CC[C@]1(C(=O)OC)N=C(c2ccc(OCCCO)cc2)O[C@H]1c1ccccc1	x	49	x	x
CC(C)NC(=O)N(C)C[C@H]1OCCCC[C@H](C)Oc2ccc(NC(=O)c3ccccc3)cc2C(=O)N([C@H](C)CO)C[C@@H]1C	x	0	x	x
O=C(c1ccc(COc2ccc3ccccc3c2)o1)N1N=C(C(F)F)CC1(O)C(F)F (configuration not stated)	x	11	1	x
COC(=O)C[C@@H]1CC[C@H]2[C@H](COc3ccc(NC(=O)Cc4cccs4)cc3C(=O)N2C)O1	-6	x	x	x
